Experimental data taken from article PMC7709506 (ESMO Open, 2020).

Assay: Safety and tolerability
Assay type: in vivo, human
Procedure, shortened: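 Open-label multicentre phase I/IIa trial in adults with advanced or metastatic solid tumours. Part 1 used 3+3 oral capsule escalation at 50–800 mg/day to define DLT and MTD. Part 2 gave tablets. Treatment continued until progression, intolerable AE or study end, with dose decisions by a safety monitoring board. AEs of special interest were monitored. The safety population was all dosed patients, summarised by dose level.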

[1] = 30 patients treated with 400 mg/day

Cn1cc(-c2ccc3c(c2)ncn3-c2cc(NS(=O)(=O)C3CC3)cc(-c3ccc(F)cc3F)c2)cn1 [ODM-203]
1 (33.3) n (%): Asthenia (capsule 200 mg (n=3)) | Epistaxis (capsule 200 mg (n=3))
4 (57.1) n (%): AE leading to treatment interruption (capsule 400 mg (n=7))
42 (50.0) n (%): Diarrhoea (Total (N=84))
26 (31.0) n (%): Alopecia (Total (N=84))
27 (32.1) n (%): Jaundice (Total (N=84))
16 (19.0) n (%): Hyperbilirubinaemia (Grade 3–5, all doses (n=84))
3 patients: dose reduction due to palmar-plantar erythrodysesthesia syndrome (N=84)
2 (2.4) n (%): Arthralgia (Grade 3–5, all doses (n=84)) | Asthenia (Grade 3–5, all doses (n=84)) | Jaundice (Grade 3–5, all doses (n=84)) | Myalgia (Grade 3–5, all doses (n=84))
22 (73.3) n (%): AE leading to treatment interruption (capsule 600 mg (n=30))
2 (6.7) n (%): AE leading to death (capsule 600 mg (n=30))
36 (42.9) n (%): Blood bilirubin increased (Total (N=84))
23 (27.4) n (%): Fatigue (Total (N=84))
8 (26.7) n (%): Alopecia (capsule 600 mg (n=30)) | Asthenia (capsule 600 mg (n=30))
11 (36.7) n (%): Arthralgia (capsule 600 mg (n=30))
2 (66.7) n (%): Related AE (capsule 200 mg (n=3))
84 (100) n (%): Any AE (Total (N=84))
1 (14.3) n (%): AE leading to discontinuation (capsule 400 mg (n=7)) | AE leading to dose reduction (capsule 400 mg (n=7)) | Alopecia (capsule 400 mg (n=7)) | Arthralgia (capsule 400 mg (n=7)) | Asthenia (capsule 400 mg (n=7)) | Decreased appetite (capsule 400 mg (n=7)) | Diarrhoea (capsule 400 mg (n=7)) | Dry mouth (capsule 400 mg (n=7)) | Epistaxis (capsule 400 mg (n=7)) | Fatigue (capsule 400 mg (n=7)) | Mucosal inflammation (capsule 400 mg (n=7)) | Myalgia (capsule 400 mg (n=7)) | Nasal dryness (capsule 400 mg (n=7)) | Stomatitis (capsule 400 mg (n=7)) | Vomiting (capsule 400 mg (n=7)) | Weight decreased (capsule 400 mg (n=7))
3 (100) n (%): Any AE (capsule 200 mg (n=3))
3 (10.0) n (%): Conjugated bilirubin increased (capsule 600 mg (n=30))
84 patients: patients with at least one AE during treatment (all doses, N=84)
25 (29.8) n (%): Asthenia (Total (N=84)) | Decreased appetite (Total (N=84))
36.7%: Hyperbilirubinaemia [1]
1 (1.2) n (%): Alopecia (Grade 3–5, all doses (n=84)) | Onycholysis (Grade 3–5, all doses (n=84)) | Weight decreased (Grade 3–5, all doses (n=84))
7 (8.3) n (%): AE leading to death (Total (N=84))
61 (72.6) n (%): AE leading to treatment interruption (Total (N=84))
5 (6.0) n (%): Diarrhoea (Grade 3–5, all doses (n=84)) | Fatigue (Grade 3–5, all doses (n=84))
20 (23.8) n (%): Blood bilirubin increased (Grade 3–5, all doses (n=84)) | Dysgeusia (Total (N=84)) | Hyperphosphataemia (Total (N=84))
10 (11.9) n (%): Dry skin (Total (N=84)) | Mucosal inflammation (Total (N=84))
82 (97.6) n (%): Related AE (Total (N=84))
4 (4.8) n (%): Palmar-plantar eryrthodysaestesia (Grade 3–5, all doses (n=84))
1 (100) n (%): AE leading to treatment interruption (capsule 100 mg (n=1)) | Any AE (capsule 100 mg (n=1)) | Related AE (capsule 100 mg (n=1))
29 (34.5) n (%): Dry mouth (Total (N=84))
34 (40.5) n (%): Stomatitis (Total (N=84))
7 (100) n (%): Any AE (capsule 400 mg (n=7)) | Related AE (capsule 400 mg (n=7))
0 n (%): Conjugated bilirubin increased (Grade 3–5, all doses (n=84)) | Decreased appetite (Grade 3–5, all doses (n=84)) | Dry mouth (Grade 3–5, all doses (n=84)) | Dry skin (Grade 3–5, all doses (n=84)) | Dysgeusia (Grade 3–5, all doses (n=84)) | Epistaxis (Grade 3–5, all doses (n=84)) | Hyperphosphataemia (Grade 3–5, all doses (n=84)) | Mucosal inflammation (Grade 3–5, all doses (n=84)) | Nasal dryness (Grade 3–5, all doses (n=84)) | Nausea (Grade 3–5, all doses (n=84)) | Vomiting (Grade 3–5, all doses (n=84)) | AE leading to death (capsule 100 mg (n=1)) | AE leading to discontinuation (capsule 100 mg (n=1)) | AE leading to dose reduction (capsule 100 mg (n=1)) | Alopecia (capsule 100 mg (n=1)) | Arthralgia (capsule 100 mg (n=1)) | Asthenia (capsule 100 mg (n=1)) | Blood bilirubin increased (capsule 100 mg (n=1)) | Conjugated bilirubin increased (capsule 100 mg (n=1)) | Decreased appetite (capsule 100 mg (n=1)) | Diarrhoea (capsule 100 mg (n=1)) | Dry mouth (capsule 100 mg (n=1)) | Dry skin (capsule 100 mg (n=1)) | Dysgeusia (capsule 100 mg (n=1)) | Epistaxis (capsule 100 mg (n=1)) | Fatigue (capsule 100 mg (n=1)) | Hyperbilirubinaemia (capsule 100 mg (n=1)) | Hyperphosphataemia (capsule 100 mg (n=1)) | Hypertension (capsule 100 mg (n=1)) | Jaundice (capsule 100 mg (n=1)) | Mucosal inflammation (capsule 100 mg (n=1)) | Myalgia (capsule 100 mg (n=1)) | Nasal dryness (capsule 100 mg (n=1)) | Nausea (capsule 100 mg (n=1)) | Onycholysis (capsule 100 mg (n=1)) | Palmar-plantar eryrthodysaestesia (capsule 100 mg (n=1)) | Related SAEs (capsule 100 mg (n=1)) | Stomatitis (capsule 100 mg (n=1)) | Vomiting (capsule 100 mg (n=1)) | Weight decreased (capsule 100 mg (n=1)) | AE leading to death (capsule 200 mg (n=3)) | AE leading to discontinuation (capsule 200 mg (n=3)) | AE leading to dose reduction (capsule 200 mg (n=3)) | AE leading to treatment interruption (capsule 200 mg (n=3)) | Alopecia (capsule 200 mg (n=3)) | Arthralgia (capsule 200 mg (n=3)) | Blood bilirubin increased (capsule 200 mg (n=3)) | Conjugated bilirubin increased (capsule 200 mg (n=3)) | Decreased appetite (capsule 200 mg (n=3)) | Diarrhoea (capsule 200 mg (n=3)) | Dry mouth (capsule 200 mg (n=3)) | Dry skin (capsule 200 mg (n=3)) | Dysgeusia (capsule 200 mg (n=3)) | Fatigue (capsule 200 mg (n=3)) | Hyperbilirubinaemia (capsule 200 mg (n=3)) | Hyperphosphataemia (capsule 200 mg (n=3)) | Hypertension (capsule 200 mg (n=3)) | Jaundice (capsule 200 mg (n=3)) | Mucosal inflammation (capsule 200 mg (n=3)) | Myalgia (capsule 200 mg (n=3)) | Nasal dryness (capsule 200 mg (n=3)) | Nausea (capsule 200 mg (n=3)) | Onycholysis (capsule 200 mg (n=3)) | Palmar-plantar eryrthodysaestesia (capsule 200 mg (n=3)) | Related SAEs (capsule 200 mg (n=3)) | Stomatitis (capsule 200 mg (n=3)) | Vomiting (capsule 200 mg (n=3)) | Weight decreased (capsule 200 mg (n=3)) | AE leading to death (capsule 400 mg (n=7)) | Conjugated bilirubin increased (capsule 400 mg (n=7)) | Dry skin (capsule 400 mg (n=7)) | Hypertension (capsule 400 mg (n=7)) | Nausea (capsule 400 mg (n=7)) | Onycholysis (capsule 400 mg (n=7)) | Related SAEs (capsule 400 mg (n=7))
9 (10.7) n (%): AE leading to dose reduction (Total (N=84)) | Vomiting (Total (N=84))
13 (43.3) n (%): Blood bilirubin increased (capsule 600 mg (n=30))
3 (42.9) n (%): Blood bilirubin increased (capsule 400 mg (n=7)) | Jaundice (capsule 400 mg (n=7))
30 (35.7) n (%): AE leading to discontinuation (Total (N=84)) | Palmar-plantar eryrthodysaestesia (Total (N=84))
19 (22.6) n (%): Weight decreased (Total (N=84))
2 patients: dose reduction due to arthralgia (N=84) | dose reduction due to increased blood bilirubin (N=84)
50.0%: increased blood bilirubin [1]
30 (100) n (%): Any AE (capsule 600 mg (n=30))
11 (13.1) n (%): Conjugated bilirubin increased (Total (N=84)) | Myalgia (Total (N=84)) | Nausea (Total (N=84)) | Onycholysis (Total (N=84))
16 patients: treatment interruption due to increase in blood bilirubin (N=84)
28 (33.3) n (%): Arthralgia (Total (N=84)) | Epistaxis (Total (N=84)) | Hyperbilirubinaemia (Total (N=84))
14 (16.7) n (%): Hypertension (Total (N=84)) | Related SAEs (Total (N=84))
1 (3.3) n (%): AE leading to dose reduction (capsule 600 mg (n=30))
2 (28.6) n (%): Dysgeusia (capsule 400 mg (n=7)) | Hyperbilirubinaemia (capsule 400 mg (n=7)) | Hyperphosphataemia (capsule 400 mg (n=7)) | Palmar-plantar eryrthodysaestesia (capsule 400 mg (n=7))
3 (3.6) n (%): Hypertension (Grade 3–5, all doses (n=84)) | Stomatitis (Grade 3–5, all doses (n=84))
8 patients: treatment interruption due to hyperbilirubinaemia (N=84)
17 (56.7) n (%): AE leading to discontinuation (capsule 600 mg (n=30))
13 (15.5) n (%): Nasal dryness (Total (N=84))
